# Source: PubChem
# Wnt bcat act = Wnt/beta-catenin pathway activation; Wnt/beta-catenin reporter cell assay, activator, plate reader; activation, % at 9.35 µM; 1.2% of 300,000 active; AID 743398; in the data active = activation above about 30%, passing the limit was not always enough; inconclusive = no clear call, values can overlap the other calls
# MITF act = activators of MITF-driven TRPM1 promoter activity in SK-MEL-5 cells. SK-MEL-5 TRPM1-promoter luciferase, 24 h; % of positive control, neutral wells = 0. activation, % at 12.5 µM. 0.75% of 300,000 active. AID 588334;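 active = mean activation of at least 80% with every replicate also reaching 80%; inconclusive = mean reaches 80% but some replicate falls short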
# Casp6 inh = caspase-6 (human) enzyme inhibition | purified caspase-6, Z-VEID-R110 cleavage fluorescence | AID 686996 | inhibition, % at 12.5 µM | 0.53% of 350,000 active | P55212;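 active = mean inhibition across replicates at least about 35%, with every replicate also reaching that limit, limit read from the data; inconclusive = only one of the two criteria met; inactive = neither criterion met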
# Target sequence (P55212 24-179 limits assumed): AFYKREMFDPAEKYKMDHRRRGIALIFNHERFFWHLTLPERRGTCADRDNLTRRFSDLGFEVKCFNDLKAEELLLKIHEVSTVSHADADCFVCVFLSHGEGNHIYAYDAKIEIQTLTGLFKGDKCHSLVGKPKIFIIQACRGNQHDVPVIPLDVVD
# Target sequence (P55212 194-293 limits assumed): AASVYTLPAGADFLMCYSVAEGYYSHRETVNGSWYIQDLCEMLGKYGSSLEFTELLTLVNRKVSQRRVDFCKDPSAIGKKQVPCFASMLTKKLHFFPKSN
# esBAF inh = inhibitors of esBAF chromatin remodeling in mouse ES cells; Bmi1-luciferase knock-in reporter, 24 h; 100% = twice the neutral-well signal; 2% of 350,000 active; reporter increase, % at 12.5 µM; AID 602393; in the data active = activation above about 40%; inconclusive = no clear call, values can overlap the other calls;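 also: a rise in the Bmi1 reporter signal indicates esBAF inhibition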
# XiGFP reactiv = X-chromosome reactivation activator. XiGFP mouse fibroblasts, % GFP-positive cells imaging, 3 d; cells co-treated with 5-aza-dC sensitizer; scaled so ellipticine positive control = 100%. activation, % at 7.58 µM. 0.055% of 360,000 active. AID 743238;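 active = mean normalized replicate activation at least 10% and every replicate at or above 10%; inconclusive = only one of the two criteria met; inactive = mean below 10% and not all replicates reach 10%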
#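 material = 68-5-11 XiGFP fibroblast line | medium = DMEM plus 5-aza-dC sensitizer | schedule = 3 days compound exposure | benchmarks = positive control ellipticine, 6 µM final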
# NSD2 inh = blocks human histone methyltransferase NSD2 | O96028 | NSD2 peptide methylation, AlphaScreen, 120 min | inhibition, % at 12.5 µM | 0.54% of 310,000 active; in the data active = inhibition above about 50%
# Hits are given with their value; - = inactive; ? = inconclusive; . = no result given. Only some compounds are listed: those with a hit (about 3% of all), similar ones and a draw of the others.
SMILES,Wnt bcat act,MITF act,Casp6 inh,esBAF inh,XiGFP reactiv,NSD2 inh
CC(C)[C@H](C)NC(=O)N(C)C[C@H]1OCc2ccccc2-c2c(n(C)c3ccccc23)C(=O)N([C@H](C)CO)C[C@@H]1C,.,.,.,.,-,.
O=C(C[C@@H]1CC[C@@H](NC(=O)c2ccc3c(c2)OCO3)[C@H](CO)O1)NC1Cc2ccccc2C1,.,.,-,-,-,.
C[C@@H]1CN([C@@H](C)CO)C(=O)c2cc(NS(=O)(=O)c3cccs3)ccc2O[C@@H]1CN(C)S(=O)(=O)c1cn(C)cn1,.,.,-,-,-,.
Cc1ccc(S(=O)(=O)/N=C2/C=C(C3C(=O)CC(C)(C)CC3=O)C(=O)c3ccccc32)cc1,63,.,.,?,.,.
Cc1ccc2c(C)c(C(=O)Nc3ccc(S(N)(=O)=O)cc3)oc2c1C,30,-,-,-,-,-
CCC(=O)N(C)C[C@@H]1Oc2ncc(-c3ccc(F)cc3)cc2C(=O)N([C@H](C)CO)C[C@@H]1C,.,.,-,-,-,.
C/C=C/c1ccc([C@@H]2[C@H](CO)N(C(=O)CN(C)C)C23CN(C(=O)C2CC2)C3)cc1,.,.,-,.,-,.
COCCN1C(=O)c2ccc(C(=O)Nc3nccs3)cc2C1=O,-,-,.,-,.,-
CO[C@H](CN(C)C(=O)c1ccccc1F)[C@@H](C)CN([C@@H](C)CO)S(=O)(=O)c1ccccc1,.,.,-,-,-,.
C[C@@H]1CN([C@H](C)CO)C(=O)c2cccc(NC(=O)c3nc4ccccc4s3)c2O[C@H]1CN(C)C(=O)Nc1cccc2ccccc12,.,.,.,.,-,.
Cc1ccc(Nc2n[nH]c(C)c2[N+](=O)[O-])cc1,45.3,96.4,.,.,-,-
Cc1ccc(/C=C/c2nnc(-c3cccc(C)c3)o2)cc1,-,-,-,53,.,-
Cc1onc(-c2ccccc2Cl)c1C(=O)Nc1sc2c(c1C#N)CCC2,.,.,-,-,.,-
C[C@H]1CCCCO[C@@H](CN(C)C(=O)CCCN(C)C)[C@@H](C)CN([C@@H](C)CO)C(=O)c2cc(NS(C)(=O)=O)ccc2O1,.,.,.,-,-,.
O=C(/C=C1\SC(=O)N(CC(=O)Nc2ccc(Cl)cc2)C1=O)Nc1ccc(F)cc1,-,-,42.7,.,-,.
CC1(C)CCCN(C(=O)c2coc(=O)c(Br)c2)C1,.,-,.,-,.,114.0
CC(=O)Nc1ccc(SCc2ncc(-c3ccccc3)o2)cc1,-,-,-,55.2,-,-
C[C@H]1CN([C@@H](C)CO)S(=O)(=O)c2ccc(C3=CCCCC3)cc2O[C@@H]1CN(C)Cc1ccncc1,.,.,-,-,-,.
Nc1ccccc1-c1nc2ccccc2s1,46,-,-,?,-,-
COc1ccc(NC(=S)Nc2ccc3nc(C)c(C)nc3c2)cc1,-,.,.,-,.,-
Cc1ccc(OCc2cc(C(=O)NC(C)Cc3cnccn3)no2)cc1C (stereo not drawn),-,-,-,.,-,-
Clc1ccc(-c2cn3c(n2)CCC3)cc1,.,92,.,.,.,.
C[C@H]1CN([C@@H](C)CO)C(=O)c2cccc(NC(=O)Nc3cccc4ccccc34)c2O[C@H]1CN(C)C(=O)Nc1ccccc1,.,.,.,-,-,.
Cc1sc(NC(=S)NC(=O)c2ccco2)c(C(N)=O)c1C,-,-,-,49,-,-
C/C(=N\NC(=O)c1ccoc1C)c1ccccc1,-,.,-,.,-,-
SMILES,Wnt bcat act,MITF act,Casp6 inh,esBAF inh,XiGFP reactiv,NSD2 inh
O=C(Nc1ccc2c(c1)ncn2C1CCCCC1)c1ccco1,44.5,.,.,?,.,-
O=C(c1ccc2oc(CCc3ccccc3)nc2c1)N1CCC(O)CC1,-,91.5,-,-,-,-
C/C(=N\NC(=O)c1ccccn1)c1ccc(Cl)cc1,47,.,-,.,-,-
Cc1ccsc1C(=O)NCCc1nnc2ccccn12,-,-,-,56.0,-,-
N#C/C(=C\c1ccccc1)C(=O)Nc1ccccn1,-,-,-,-,-,-
O=C(Nc1ccc2c(c1)C(=O)OC2)c1ccc(Cl)cc1Cl,-,-,-,53,-,-
COc1ccc(/C=N/NC(=O)c2ccoc2C)cc1COc1c(C)cccc1C,-,.,.,50,.,-
O=C(c1ccc(F)cc1)N1CCC(c2ccccc2)C1 (stereo not drawn),34.2,.,-,-,-,-
COc1cccc(-c2ccc([C@@H]3[C@H]4CN(C(=O)C5CC5)CC(=O)N4[C@H]3CO)cc2)c1,.,.,-,.,-,.
Cn1c(N)c(C(=O)COC(=O)Cc2c(F)cccc2Cl)c(=O)n(C)c1=O,-,-,-,-,-,-
